Source: ChEMBL document CHEMBL5126596, “Design and synthesis of a novel non peptide CN-NFATc signaling inhibitor for tumor suppression in triple negative breast cancer” (Eur J Med Chem, 2022)
Calls of active or inactive are those of the source. The calls are words filed in the database; no cut-off is given here.

Columns and labels:
[1] = target: T1, Nuclear factor of activated T-cells, cytoplasmic 1 (Homo sapiens) (UniProt O95644); assay: Inhibition of NFATC activity in HEK293T cells at 50 uM preincubated for 2 hrs followed by ionomycin/phorbol 12-myristate 13-acetate stimulation and measured after 4 hrs by luciferase reporter assay; format: cell-based; settings: time 6.0 hrs
T1 sequence (whole entry): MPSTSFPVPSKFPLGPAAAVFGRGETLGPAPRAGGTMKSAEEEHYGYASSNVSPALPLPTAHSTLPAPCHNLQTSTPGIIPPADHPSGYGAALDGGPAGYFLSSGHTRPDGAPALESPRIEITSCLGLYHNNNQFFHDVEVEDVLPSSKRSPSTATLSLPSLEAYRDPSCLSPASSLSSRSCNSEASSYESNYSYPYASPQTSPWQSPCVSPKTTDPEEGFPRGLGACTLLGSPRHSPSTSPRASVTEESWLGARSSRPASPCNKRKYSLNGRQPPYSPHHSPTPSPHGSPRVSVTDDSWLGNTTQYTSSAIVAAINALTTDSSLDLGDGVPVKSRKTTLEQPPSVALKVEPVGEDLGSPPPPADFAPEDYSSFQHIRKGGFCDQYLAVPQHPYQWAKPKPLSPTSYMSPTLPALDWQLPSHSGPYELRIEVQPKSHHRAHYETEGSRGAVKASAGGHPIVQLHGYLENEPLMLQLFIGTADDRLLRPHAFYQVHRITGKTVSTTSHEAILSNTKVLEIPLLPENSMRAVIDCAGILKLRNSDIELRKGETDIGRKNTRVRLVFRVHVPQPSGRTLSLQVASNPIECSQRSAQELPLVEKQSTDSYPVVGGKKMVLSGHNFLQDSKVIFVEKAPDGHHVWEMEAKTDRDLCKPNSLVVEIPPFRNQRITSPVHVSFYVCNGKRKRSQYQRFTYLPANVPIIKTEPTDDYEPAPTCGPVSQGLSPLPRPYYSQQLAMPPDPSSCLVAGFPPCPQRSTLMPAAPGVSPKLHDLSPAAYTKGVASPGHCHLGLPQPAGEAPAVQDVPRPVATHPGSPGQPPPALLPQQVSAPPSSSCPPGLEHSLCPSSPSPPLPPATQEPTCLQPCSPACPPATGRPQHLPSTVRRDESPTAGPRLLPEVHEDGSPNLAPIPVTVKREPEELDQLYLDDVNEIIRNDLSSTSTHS
Method in brief: (§1)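 HEK 293T cells (7.5 × 10⁴/well) co-transfected by CaCl₂ method with 100 ng 3xNFAT-luc and 1 ng pRLnull as transfection control. At 24 h, compound added for 2 h, then stimulated with 1 µM ionomycin, PMA and CaCl₂ for 4 h (20 ng/ml PMA and 2 mM CaCl₂ per figure legend). Luciferase read from crude extracts, relative to stimulated no-compound control (100%). Single doses 50 and 5 μM; dose-response 0.1–50 μM. IC50 by nonlinear regression; 3 experiments in triplicate.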

[2] = target: T1, Nuclear factor of activated T-cells, cytoplasmic 1 (Homo sapiens); assay: Inhibition of NFATC activity in HEK293T cells preincubated for 2 hrs followed by ionomycin/phorbol 12-myristate 13-acetate stimulation and measured after 4 hrs by luciferase reporter assay; format: cell-based; settings: dose 0.1-50 µM, time 6.0 hrs, DDE = dose-dependent effect; method in brief: as §1
[3] = target: Protein phosphatase 3 catalytic subunit alpha (Homo sapiens) (UniProt Q08209); assay: Displacement of carboxyfluorescein labelled NFATc2 derived PRIEIT peptide from human CNAalpha (2 to 347 residues) at 10 to 100 uM preincubated for 15 mins followed by CF-PRIEIT addition and measured after 15 mins by fluorescence polarization assay; settings: dose 10-100 µM, time 30.0 min
Method in brief: (§2)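 FP competition assay: 10 µM human CNAα (residues 2–347) preincubated with compound for 15 min at rt. CF-tagged NFATc2 SPRIEIT peptide (10 nM) then added for a further 15 min. Read at excitation 485 nm / emission 535 nm. Triplicates from at least three independent experiments.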

CD4+ve Th = assay: Immunosuppressive activity in human CD4+ve Th cells assessed as inhibition of T cell proliferation […] by [3H]-thymidine incorporation based scintillation counter method; format: functional; settings: dose <= 10.0 µM, DDE = dose-dependent effect
[4] = target: T1, Nuclear factor of activated T-cells, cytoplasmic 1 (Homo sapiens); assay: Inhibition of NFATC activity in human PBMC cells assessed as reduction of IL2 gene expression preincubated for 2 hrs followed by ionomycin/phorbol 12-myristate 13-acetate stimulation and measured after 4 hrs by RT-PCR analysis; format: cell-based; settings: dose 2-50 µM, time 6.0 hrs, DDE = dose-dependent effect
Method in brief: (§3)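 Isolated hPBMC treated with compound at 50, 10 and 2 μM for 2 h. Stimulated without washout with 1 μM ionomycin, 20 nM PMA and 10 mM CaCl₂ for 4 h. RNA extracted and 1 μg reverse-transcribed; qPCR run with UPL probes. Fold change by ΔΔCT. Mean ± SD of 3 independent experiments in triplicate.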

[5] = target: T1, Nuclear factor of activated T-cells, cytoplasmic 1 (Homo sapiens); assay: Inhibition of NFATC activity in human CD4+ T cells assessed as reduction of IFN gamma secretion preincubated for 2 hrs followed by anti-CD3/CD28 stimulation and measured after 48 hrs by ELISA; format: cell-based; settings: CD4+ve Th
Method in brief: (§4)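 Donor CD4⁺ T cells (1 × 10⁵/well) treated with 10 or 1 μM compound for 2 h. Compound left in place during activation with anti-CD3/CD28 beads (10 cells/bead). IL-2 and IFNγ measured by ELISA in supernatants after 48 h. Mean ± SEM.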

[6] = target: Protein phosphatase 3 catalytic subunit alpha (Homo sapiens) (UniProt Q08209); assay: Displacement of carboxyfluorescein labelled NFATc2 derived PRIEIT peptide from human CNAalpha (2 to 347 residues) at 100 uM preincubated for 15 mins followed by CF-PRIEIT addition and measured after 15 mins by fluorescence polarization assay; settings: time 30.0 min; method in brief: as §2
[7] = target: T1, Nuclear factor of activated T-cells, cytoplasmic 1 (Homo sapiens); assay: Inhibition of NFATC activity in human PBMC cells assessed as reduction of IFN gamma gene expression preincubated for 2 hrs followed by ionomycin/phorbol 12-myristate 13-acetate stimulation and measured after 4 hrs byRT-PCR analysis; format: cell-based; settings: dose 2-50 µM, time 6.0 hrs, DDE = dose-dependent effect; method in brief: as §3
[8] = target: T1, Nuclear factor of activated T-cells, cytoplasmic 1 (Homo sapiens); assay: Inhibition of NFATC activity in human CD4+ T cells assessed as reduction of IL-2 secretion preincubated for 2 hrs followed by anti-CD3/CD28 stimulation and measured after 48 hrs by ELISA; format: cell-based; settings: CD4+ve Th; method in brief: as §4
[9] = target: T1, Nuclear factor of activated T-cells, cytoplasmic 1 (Homo sapiens); assay: Inhibition of NFATC activity in HEK293T cells at 5 to 50 uM preincubated for 2 hrs followed by ionomycin/phorbol 12-myristate 13-acetate stimulation and measured after 4 hrs by luciferase reporter assay; format: cell-based; settings: dose 5-50 µM, time 6.0 hrs; method in brief: as §1
[10] = target: Protein phosphatase 3 catalytic subunit alpha (Homo sapiens) (UniProt Q08209); assay: Displacement of carboxyfluorescein labelled NFATc2 derived PRIEIT peptide from human CNAalpha (2 to 347 residues) at 10 uM preincubated for 15 mins followed by CF-PRIEIT addition and measured after 15 mins by fluorescence polarization assay; settings: time 30.0 min; method in brief: as §2
[11] = Toxicity in BALB/c mouse assessed as clinical signs of abnormal constitution at 50 mg/kg, ip administered for 5 days and measured on day 7; format: organism-based; settings: in vivo, 168 h, time 7 day
Method in brief: (§5)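 BALB/c mice given 50 mg/kg ip daily, Monday to Friday, and killed on day seven. Monitored for macroscopic clinical signs, behavior, weight loss and general health.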

[12] = Toxicity in BALB/c mouse xenografted with mouse 4T1 cells assessed as effect on health conditions at 50 mg/kg, […]; format: organism-based; settings: in vivo, ip
4T1 [13] = assay: Antitumor activity against mouse 4T1 cells xenografted in BALB/c mouse assessed as decrease in tumor weight at 50 mg/kg, ip measured after 15 days; settings: time 15.0 day
4T1 [14] = assay: Anti-angiogenesis activity against mouse 4T1 cells xenografted in BALB/c mouse at 50 mg/kg, ip measured after 15 days by anti-CD31 staining based immunohistochemistry analysis; format: functional, organism-based; settings: time 15.0 day
[15] = Toxicity in BALB/c mouse xenografted with mouse 4T1 cells assessed as effect on body weight at 50 mg/kg, […]; format: organism-based; settings: in vivo, ip
[16] = Toxicity in BALB/c mouse assessed as aberrant behavior at 50 mg/kg, ip administered for 5 days and measured on day 7; format: organism-based; settings: in vivo, 120 h, time 5 day; method in brief: as §5
[17] = Toxicity in BALB/c mouse assessed as loss of body weight at 50 mg/kg, ip administered for 5 days and measured on day 7; format: organism-based; settings: in vivo, 120 h, time 5 day; method in brief: as §5
4T1 [18] = assay: Antitumor activity against mouse 4T1 cells xenografted in BALB/c mouse assessed as decrease in tumor weight at 50 mg/kg, ip measured after 15 days; format: functional, organism-based; settings: time 15.0 day
Method in brief: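 Female BALB/c mice (8 weeks, 18–19 g) given 0.5 × 10⁶ 4T1 cells in 1:1 DMEM/Matrigel into the number four mammary fat pad. Treatment began at day 11, once tumors exceeded 100 mm³, with randomization to groups of 9–10. Dosing was ip, daily Monday to Friday, for 15 days with DMSO vehicle. Tumors were then excised and weighed; body weight and health were followed.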

[19] = Toxicity in BALB/c mouse xenografted with mouse 4T1 cells assessed as effect on health conditions at 5 mg/kg, […]; format: organism-based; settings: in vivo, ip, time 5 day
[20] = Toxicity in BALB/c mouse xenografted with mouse 4T1 cells assessed as effect on body weight at 5 mg/kg, […]; format: organism-based; settings: in vivo, ip, 120 h, time 5 day
4T1 [21] = assay: Anti-angiogenesis activity against mouse 4T1 cells xenografted in BALB/c mouse at 5 mg/kg, ip measured after 15 days by anti-CD31 staining based immunohistochemistry analysis; format: functional, organism-based; settings: time 15.0 day

## O=C(CNC(=O)c1ccc2[nH]ccc2c1)Nc1cccc(S(=O)(=O)N2CCCCC2)c1
[1]
  inhibition: 60%
[2]
  inhibition: Dde
[3]
  Activity: Active

## CNc1ccc(C(=O)NCC(=O)Nc2cccc(S(=O)(=O)NCC(=O)O)c2)cc1
[1]
  inhibition: 60%
[3]
  Activity: Active

## CS(=O)(=O)NCc1cccc(NC(=O)c2csc3ccccc23)c1
CD4+ve Th
  Activity: Dde
[2]
  inhibition: Dde
[4]
  Activity: Dde
[5]
  inhibition: Active
[6]
  Activity: Active
[7]
  Activity: Dde
[8]
  inhibition: Active
[9]
  inhibition: 80%

## O=C(O)CNS(=O)(=O)c1cccc(NC(=O)CNC(=O)c2cnc3ccccc3c2)c1
[1]
  inhibition: 60%
[3]
  Activity: Active

## CS(=O)(=O)NCc1cccc(NC(=O)Cc2ccsc2)c1
[1]
  inhibition: 60%
[10]
  Activity: Active
[6]
  Activity: Active

## O=C(O)CNS(=O)(=O)c1cccc(NC(=O)CNC(=O)Cc2ccsc2)c1
[1]
  inhibition: 60%
[3]
  Activity: Active

## CS(=O)(=O)NCc1cccc(NC(=O)c2ccc3[nH]ccc3c2)c1
CD4+ve Th
  Activity: Dde
[11]
  Activity: Non-Toxic
[12]
  Activity: Non-Toxic
[2]
  inhibition: Dde
4T1 [13]
  Activity: Active
[10]
  Activity: Active
4T1 [14]
  Activity: Active
[4]
  Activity: Dde
[5]
  inhibition: Active
[6]
  Activity: Active
[7]
  Activity: Dde
[15]
  Activity: Non-Toxic
[16]
  Activity: Non-Toxic
[3]
  Activity: Active
[17]
  Activity: Non-Toxic
[8]
  inhibition: Active
[9]
  inhibition: 80%

## O=C(O)CNS(=O)(=O)c1cccc(NC(=O)CNC(=O)OCc2ccccc2)c1
[1]
  inhibition: 60%
[3]
  Activity: Active

## CCc1ccc(C(=O)Nc2cccc(CNS(C)(=O)=O)c2)cc1
[1]
  inhibition: 60%
[6]
  Activity: Active

## O=C(O)CNS(=O)(=O)c1cccc(NC(=O)CNC(=O)c2csc3ccccc23)c1
[1]
  inhibition: 60%
[3]
  Activity: Active

## CCc1ccc(C(=O)NCC(=O)Nc2cccc(S(=O)(=O)NCC(=O)O)c2)cc1
[1]
  inhibition: 60%
[3]
  Activity: Active

## C=CC[C@@H]1/C=C(\C)C[C@H](C)C[C@H](OC)[C@H]2O[C@@](O)(C(=O)C(=O)N3CCCC[C@H]3C(=O)O[C@H](/C(C)=C/[C@@H]3CC[C@@H](O)[C@H](OC)C3)[C@H](C)[C@@H](O)CC1=O)[C@H](C)C[C@@H]2OC [TACROLIMUS ANHYDROUS]
4T1 [18]
  Activity: Active
[19]
  Activity: Non-Toxic
[20]
  Activity: Non-Toxic
4T1 [21]
  Activity: Active

## Cc1ccc(C(=O)NCC(=O)Nc2cc(S(=O)(=O)Nc3ccc(Cl)cc3)ccc2Cl)s1
CD4+ve Th
  Activity: Dde
[11]
  Activity: Non-Toxic
[12]
  Activity: Non-Toxic
[2]
  inhibition: Dde
4T1 [13]
  Activity: Active
[4]
  Activity: Dde
[5]
  inhibition: Active
[7]
  Activity: Dde
[15]
  Activity: Non-Toxic
[16]
  Activity: Non-Toxic
[3]
  Activity: Active
[17]
  Activity: Non-Toxic
[8]
  inhibition: Active
[9]
  inhibition: 80%
